Screens (PubChem BioAssay)
Rows were chosen to be rich in hits. Some 1.8% of all compounds tested hit in one or more screens of this group.
proCasp3 act: activates human procaspase-3; P42574; recombinant procaspase-3 D3A, Ac-DEVD-pNA absorbance 405 nm; activation, % at 8.5 µM; 0.11% of 330,000 active;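 active = activation above the mean of all tested compounds plus 3 SD, cut at about 21% in these data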;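 note: 0% = DMSO alone and 100% = DMSO wells spiked with extra 5 µM PC-3 D3A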
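Assay system – Procaspase-3 D3A mutant · Benchmarks – DMSO low control, extra-enzyme high control · Technique – 405 nm absorbance of p-nitroaniline, reads at 0 and 120 min · Doses – 8.5 µM nominal · Measure – % activation between DMSO and enzyme-spiked controls · Also added – Ac-DEVD-pNA chromogenic peptide substrate · Schedule – 1 h compound preincubation, 2 h substrate hydrolysis at 25 °C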
proCasp7 act: counter-screen for procaspase-3 activators: activators of human procaspase-7; P55210; 0.093% of 330,000 active; recombinant procaspase-7, Ac-DEVD-pNA absorbance 405 nm; D23A/D198A/D206A triple mutant, cannot self-cleave; scale: DMSO 0, 5 µM enzyme 100; activation, % at 8.5 µM; AID 463210;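 active = percent activation above the screen-wide mean plus 3 SD, cut at about 25% in these data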
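Replicates: singlicate. Assay system: Procaspase-7 triple mutant (PC-7 D3A). Signal: 405 nm absorbance of p-nitroaniline. Times: 1 h preincubation, 2 h reaction. Buffer or medium: Zinc-free HEPES pH 7.4 with 300 mM NaCl, 0.01% Triton X-100. Also added: DEVD-pNA substrate. Benchmarks: DMSO wells as 0%, DMSO with 5 µM added PC-7 as 100%.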
ZTA counter: counter-screen for EBNA-1 inhibitors: inhibitors of Epstein-Barr virus ZTA; P03206; ZTA-DNA binding, fluorescence polarization; 0.15% of 320,000 active; inhibition, % at 11 µM; in the data active = inhibition above about 33%
EBNA-1 inh: blocks EBNA-1 binding to DNA; EBNA-1 DNA binding, fluorescence polarization; inhibition, % at 14.8 µM; 0.34% of 300,000 active; in the data active = inhibition above about 28%
Apaf1 inhib: human Apaf-1 inhibition. O14727. reconstituted apoptosome caspase-3 activity, DEVD-Rh110 fluorescence. inhibition, % at 20 µM. 0.71% of 330,000 active; active = inhibition of at least 40% at 20 µM;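 note: plate controls were DMSO wells for no effect and DEVD-CHO caspase inhibitor wells for full effect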
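Medium: Hepes buffer, pH 7.5 / System: biochemical Apaf-1 apoptosome reconstitution / Measured by: Rh110 fluorescence, excitation 480 nm, emission 540 nm / Times: compound with Apaf-1, dATP, procaspase-3 30 min, then 50 min reaction, room temperature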
GSTO1 inh: counter-screen for RBBP9 inhibitors: inhibitors of human GSTO1 | P78417 | recombinant GSTO1, activity-based probe fluorescence polarization | inhibition, % at 5.96 µM | 1.1% of 300,000 active | AID 1974;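 active = inhibition above the campaign mean inhibition plus 3 SD, cut at about 35% in these data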;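 note: 0% = GSTO1-1 with DMSO and 100% = wells lacking GSTO1-1 enzyme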
GSTO1 inh conf: confirmation of human GSTO1 inhibitors | shares compounds with GSTO1 inh | recombinant GSTO1, probe fluorescence polarization | inhibition, % at 5.96 µM | 54% of 2,400 active;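 active = inhibition above the primary screen's cutoff, its mean inhibition plus 3 SD, cut at about 35% in these data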;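 note: loss of polarization as inhibitors block binding of rhodamine sulfonate ester activity probe; 0% = GSTO1 with DMSO and 100% = wells lacking GSTO1 enzyme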
* = called active by the depositor; . = no result shown; ! = repeats disagree.

SMILES	proCasp3 act	proCasp7 act	ZTA counter	EBNA-1 inh	Apaf1 inhib	GSTO1 inh	GSTO1 inh conf
COc1cccc(C2(O)CCN(Cc3ccncc3)CC2)c1	-2	3	14	-3	3	0	.
Cc1cc(NC(=O)CCl)nn1C	4	8	-2	-12	6	85*	86*
CC(Cc1ccccc1)NC(=O)/C=C/c1ccc(Cl)cc1 (stereo not drawn)	-1	3	10	14	5	-1	.
O=C(N[C@H]1CP(=O)(Oc2ccccc2)O[C@H](COCc2ccccc2)[C@H]1O)C(Cl)(Cl)Cl (stereo partly drawn)	9	0	6	8	2	11	.
Cc1nn(Cc2ccc(Cl)cc2Cl)c(Cl)c1C(=O)Nc1ccc(OC(F)F)cc1	4	-1	8	11	-6	3	.
CCC1(c2cccc(O)c2)CCCCN(C)C1 (stereo not drawn)	1	-4	13	-1	-4	7	.
COC(=O)C1=C(c2ccc(OC)c(OC)c2)C[C@@H]2CC[C@H]1N2C(=O)NCc1ccco1	11	8	-11	.	-4	.	.
Cc1cc(C(=O)Nc2ccccc2)nn1C(C)(C)C	2	11	2	-5	-1	7	.
CCN(CC)c1ccc(N=Cc2c(O)n(-c3ccccc3C)c(=O)[nH]c2=O)cc1	-12	-25	32	-7	17	28	.
Cc1c(N=Nc2c(O)[nH]c(=S)[nH]c2=O)c(=O)n(-c2ccccc2)n1C	-4	-26	-16	-2	-2	57*	6
Cn1ccc(NC(=O)CCl)n1	3	-6	-2	16	-11	62*	85*
CCOC(=O)C(NC(=O)CCl)(Nc1ccc(C(O)(C(=O)OCC)C(F)(F)F)cc1)C(F)(F)F (stereo not drawn)	0	8	-2	3	11	53*	74*
COC(=O)CC(=O)c1ccc2c(c1)OCO2	8	6	-1	-1	-12	1	.
O=C(O)c1cccc2c1NC(C(=O)O)C1CC(Sc3ccccc3[N+](=O)[O-])C(Cl)C21 (stereo not drawn)	-21	-32	110*	35*	.	39*	-21
COCCCNC(=O)c1c(NC(=O)c2ccccc2)n(Cc2ccccc2)c2nc3ccccc3nc12	0	-4	4	-3	33	16	.
CCNC(=O)NNC(=O)C1CC(c2cccnc2)=NO1 (stereo not drawn)	6	9	-10	-4	-1	6	.
COc1cc2c(cc1OC)-c1c3c(cc4c1[C@@H](C2)N(C)CC4)OCO3	19	8	-18	-4	98*	79*	70*
COP(=O)(OC)C(NC(=O)/C=C/c1ccccc1)C(Cl)(Cl)Cl (stereo not drawn)	15	7	-17	2	-3	39*	69*
Cc1cc(NC(=O)CCl)on1	-8	-3	10	1	-4	73*	99*
COc1cccc(N2C(=O)NC(=O)/C(=C/c3ccc([N+](=O)[O-])s3)C2=O)c1	-3	-10	-16	2	11	44*	36*
CN(C)[C@@H]1C(=O)C(C(N)=O)=C(O)[C@@]2(O)C(=O)C3=C(O)c4c(O)cccc4[C@@](C)(O)[C@H]3[C@H](O)[C@@H]12	0	-16	8	30*!	3	61*	69*
CCOCCCn1c(N)c(C(=O)Nc2sc3c(c2C(=O)OC)CCCC3)c2nc3ccccc3nc21	-5	4	-11	10	-1	1	.
O=C(CCl)Nc1nccs1	2	3	-13	0	-1	92*	99*
Cc1noc(C)c1CC(=O)N1CCCC(N2CCN(c3ccccc3F)CC2)C1 (stereo not drawn)	-9	11	15	1	-7	2	.
COc1cc2c(cc1OC)-c1c(OC)c(OC)cc3c1C(C2)N(C)CC3 (stereo not drawn)	0	7	8	9	95*	70*	78*
